Where “and” joins values, the source holds several entries; their conditions need not be identical. Equal entries are not always repeated.
Test system: U2OS
Assay: Multiplex assay against U2OS
Type: toxicity, cell-based
Details: human, number of replicates 2
Summary of the method: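 Imaging took place on a CQ1 microscope at 37°C and 5% CO2 once compound had been added to live cells stained at seeding with Hoechst33342, BioTracker Green Microtubule Cytoskeleton Dye, MitoTracker Red and Annexin V Alexa Fluor 680. CellPathfinder machine-learning gating classed cells as Hoechst high-intensity objects or normal cells, classed normal cells as having healthy, pyknosed or fragmented nuclei, and classed pyknosed cells as mitotic or apoptotic. Tubulin, mitochondrial-mass and membrane-permeability phenotypes are per cents of the healthy-nucleus cells.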

[1] = 12 h, 1 µM, compound concentration 1 uM
[2] = 12 h, 10 µM, compound concentration 10 uM
[3] = 24 h, 1 µM, compound concentration 1 uM
[4] = 24 h, 10 µM, compound concentration 10 uM
[5] = 48 h, 1 µM, compound concentration 1 uM
[6] = 48 h, 10 µM, compound concentration 10 uM

CCN1C(=O)N(c2c(F)c(OC)cc(OC)c2F)Cc2cnc3[nH]c(CN4CCOCC4)cc3c21 [PEMIGATINIB]
Population Apoptotic (%) [1]: 83% and 63%
Population Fragmented Nuclei (%) [1]: 7% and 3%
Population Healthy Nuclei (%) [1]: 82% and 90%
Population Hoechst High Intensity Objects (%) [1]: 0%
Population Membrane Permeable-Phenotype (%) [1]: 0% and 1%
Population Mitochondria Different-Phenotype (%) [1]: 0% and 1%
Population Mitotic Cells (%) [1]: 16% and 36%
Population Normal (%) [1]: 100%
Population Pyknosed Nuclei (%) [1]: 9% and 5%
Population Tubulin-Different-Phenotype (%) [1]: 64% and 80%
Population Apoptotic (%) [2]: 33% and 74%
Population Healthy Nuclei (%) [2]: 45% and 78%
Population Hoechst High Intensity Objects (%) [2]: 0%
Population Membrane Permeable-Phenotype (%) [2]: 0% and 5%
Population Mitochondria Different-Phenotype (%) [2]: 0%
Population Mitotic Cells (%) [2]: 66% and 25%
Population Normal (%) [2]: 100%
Population Pyknosed Nuclei (%) [2]: 29% and 15%
Population Tubulin-Different-Phenotype (%) [2]: 64% and 52%
Population Apoptotic (%) [3]: 54% and 90%
Population Fragmented Nuclei (%) [3]: 6% and 2%
Population Healthy Nuclei (%) [3]: 81% and 89%
Population Hoechst High Intensity Objects (%) [3]: 0%
Population Membrane Permeable-Phenotype (%) [3]: 1% and 2%
Population Mitochondria Different-Phenotype (%) [3]: 0% and 2%
Population Normal (%) [3]: 100% and 99%
Population Pyknosed Nuclei (%) [3]: 12% and 7%
Population Tubulin-Different-Phenotype (%) [3]: 66% and 78%
Total Cell Count [3]: 91 and 271
Population Apoptotic (%) [4]: 80% and 78%
Population Fragmented Nuclei (%) [4]: 14% and 6%
Population Healthy Nuclei (%) [4]: 48% and 72%
Population Hoechst High Intensity Objects (%) [4]: 0% and 1%
Population Membrane Permeable-Phenotype (%) [4]: 0% and 5%
Population Mitochondria Different-Phenotype (%) [4]: 0% and 4%
Population Mitotic Cells (%) [4]: 20% and 21%
Population Normal (%) [4]: 100% and 98%
Population Pyknosed Nuclei (%) [4]: 37% and 21%
Population Tubulin-Different-Phenotype (%) [4]: 69% and 56%
Population Apoptotic (%) [5]: 50% and 76%
Population Fragmented Nuclei (%) [5]: 8% and 2%
Population Healthy Nuclei (%) [5]: 80% and 89%
Population Hoechst High Intensity Objects (%) [5]: 0%
Population Membrane Permeable-Phenotype (%) [5]: 0% and 1%
Population Mitochondria Different-Phenotype (%) [5]: 0%
Population Mitotic Cells (%) [5]: 50% and 23%
Population Normal (%) [5]: 100% and 99%
Population Pyknosed Nuclei (%) [5]: 10% and 8%
Population Tubulin-Different-Phenotype (%) [5]: 72% and 82%
Population Apoptotic (%) [6]: 86% and 82%
Population Fragmented Nuclei (%) [6]: 11% and 6%
Population Healthy Nuclei (%) [6]: 25% and 60%
Population Hoechst High Intensity Objects (%) [6]: 0%
Population Membrane Permeable-Phenotype (%) [6]: 0% and 7%
Population Mitochondria Different-Phenotype (%) [6]: 0% and 5%
Population Mitotic Cells (%) [6]: 13% and 17%
Population Normal (%) [6]: 100% and 99%
Population Pyknosed Nuclei (%) [6]: 63% and 33%
Population Tubulin-Different-Phenotype (%) [6]: 44% and 60%

COc1ccc(F)c(F)c1C(=O)c1cnc(NC2CCN(S(C)(=O)=O)CC2)nc1N [RG-547]
Population Apoptotic (%) [1]: 25% and 66%
Population Fragmented Nuclei (%) [1]: 21% and 7%
Population Healthy Nuclei (%) [1]: 68% and 81%
Population Hoechst High Intensity Objects (%) [1]: 0% and 1%
Population Membrane Permeable-Phenotype (%) [1]: 7% and 3%
Population Mitochondria Different-Phenotype (%) [1]: 3% and 2%
Population Mitotic Cells (%) [1]: 75% and 33%
Population Normal (%) [1]: 100% and 98%
Population Pyknosed Nuclei (%) [1]: 10%
Population Tubulin-Different-Phenotype (%) [1]: 69% and 80%
Population Apoptotic (%) [2]: 77% and 70%
Population Fragmented Nuclei (%) [2]: 20% and 12%
Population Healthy Nuclei (%) [2]: 44% and 42%
Population Hoechst High Intensity Objects (%) [2]: 0% and 1%
Population Membrane Permeable-Phenotype (%) [2]: 9% and 14%
Population Mitochondria Different-Phenotype (%) [2]: 0% and 6%
Population Mitotic Cells (%) [2]: 22% and 30%
Population Normal (%) [2]: 100% and 98%
Population Pyknosed Nuclei (%) [2]: 36% and 44%
Population Tubulin-Different-Phenotype (%) [2]: 72% and 57%
Population Apoptotic (%) [3]: 57% and 70%
Population Fragmented Nuclei (%) [3]: 13% and 9%
Population Healthy Nuclei (%) [3]: 66% and 77%
Population Hoechst High Intensity Objects (%) [3]: 0%
Population Membrane Permeable-Phenotype (%) [3]: 4%
Population Mitochondria Different-Phenotype (%) [3]: 4% and 3%
Population Mitotic Cells (%) [3]: 42% and 30%
Population Normal (%) [3]: 100% and 99%
Population Pyknosed Nuclei (%) [3]: 19% and 12%
Population Tubulin-Different-Phenotype (%) [3]: 66% and 79%
Population Apoptotic (%) [4]: 85%
Population Fragmented Nuclei (%) [4]: 15% and 12%
Population Healthy Nuclei (%) [4]: 41% and 32%
Population Hoechst High Intensity Objects (%) [4]: 0% and 2%
Population Membrane Permeable-Phenotype (%) [4]: 21% and 12%
Population Mitochondria Different-Phenotype (%) [4]: 21% and 12%
Population Mitotic Cells (%) [4]: 15% and 14%
Population Normal (%) [4]: 100% and 97%
Population Pyknosed Nuclei (%) [4]: 43% and 54%
Population Tubulin-Different-Phenotype (%) [4]: 68% and 72%
Population Apoptotic (%) [5]: 85%
Population Fragmented Nuclei (%) [5]: 30% and 20%
Population Healthy Nuclei (%) [5]: 39% and 65%
Population Hoechst High Intensity Objects (%) [5]: 0%
Population Membrane Permeable-Phenotype (%) [5]: 11% and 2%
Population Mitochondria Different-Phenotype (%) [5]: 5% and 1%
Population Mitotic Cells (%) [5]: 14%
Population Normal (%) [5]: 100% and 99%
Population Pyknosed Nuclei (%) [5]: 30% and 13%
Population Tubulin-Different-Phenotype (%) [5]: 66% and 75%
Population Apoptotic (%) [6]: 94% and 87%
Population Fragmented Nuclei (%) [6]: 14% and 10%
Population Healthy Nuclei (%) [6]: 11% and 2%
Population Hoechst High Intensity Objects (%) [6]: 5% and 0%
Population Mitotic Cells (%) [6]: 5% and 12%
Population Normal (%) [6]: 94% and 100%
Population Pyknosed Nuclei (%) [6]: 74% and 86%
Population Tubulin-Different-Phenotype (%) [6]: 88% and 100%

Cl.Clc1ccc2nsnc2c1NC1=NCCN1 [TIZANIDINE HYDROCHLORIDE]
Population Apoptotic (%) [1]: 50% and 55%
Population Fragmented Nuclei (%) [1]: 14% and 4%
Population Healthy Nuclei (%) [1]: 75% and 86%
Population Hoechst High Intensity Objects (%) [1]: 0%
Population Membrane Permeable-Phenotype (%) [1]: 0% and 1%
Population Mitochondria Different-Phenotype (%) [1]: 3% and 0%
Population Mitotic Cells (%) [1]: 50% and 44%
Population Normal (%) [1]: 100%
Population Pyknosed Nuclei (%) [1]: 9%
Population Tubulin-Different-Phenotype (%) [1]: 100% and 96%
Population Fragmented Nuclei (%) [2]: 7% and 4%
Population Healthy Nuclei (%) [2]: 89% and 87%
Population Hoechst High Intensity Objects (%) [2]: 0%
Population Membrane Permeable-Phenotype (%) [2]: 2% and 0%
Population Mitochondria Different-Phenotype (%) [2]: 0%
Population Normal (%) [2]: 100%
Population Pyknosed Nuclei (%) [2]: 2% and 8%
Population Tubulin-Different-Phenotype (%) [2]: 68% and 97%
Population Apoptotic (%) [3]: 100% and 58%
Population Fragmented Nuclei (%) [3]: 8% and 3%
Population Healthy Nuclei (%) [3]: 85% and 89%
Population Hoechst High Intensity Objects (%) [3]: 1% and 0%
Population Membrane Permeable-Phenotype (%) [3]: 1%
Population Mitochondria Different-Phenotype (%) [3]: 0% and 1%
Population Normal (%) [3]: 98% and 100%
Population Pyknosed Nuclei (%) [3]: 6% and 7%
Population Tubulin-Different-Phenotype (%) [3]: 100% and 95%
Population Fragmented Nuclei (%) [4]: 10% and 2%
Population Healthy Nuclei (%) [4]: 89% and 92%
Population Hoechst High Intensity Objects (%) [4]: 0%
Population Membrane Permeable-Phenotype (%) [4]: 0% and 1%
Population Mitochondria Different-Phenotype (%) [4]: 0%
Population Normal (%) [4]: 100%
Population Pyknosed Nuclei (%) [4]: 0% and 5%
Population Tubulin-Different-Phenotype (%) [4]: 77% and 96%
Population Apoptotic (%) [5]: 40%
Population Fragmented Nuclei (%) [5]: 11%
Population Healthy Nuclei (%) [5]: 78%
Population Hoechst High Intensity Objects (%) [5]: 1%
Population Membrane Permeable-Phenotype (%) [5]: 3%
Population Mitochondria Different-Phenotype (%) [5]: 0%
Population Mitotic Cells (%) [5]: 60%
Population Normal (%) [5]: 98%
Population Pyknosed Nuclei (%) [5]: 10%
Population Tubulin-Different-Phenotype (%) [5]: 97%
Total Cell Count [5]: 99
Population Apoptotic (%) [6]: 88% and 38%
Population Fragmented Nuclei (%) [6]: 4% and 2%
Population Healthy Nuclei (%) [6]: 84% and 92%
Population Hoechst High Intensity Objects (%) [6]: 0%
Population Membrane Permeable-Phenotype (%) [6]: 2% and 0%
Population Mitochondria Different-Phenotype (%) [6]: 0%
Population Normal (%) [6]: 100%
Population Pyknosed Nuclei (%) [6]: 10% and 4%
Population Tubulin-Different-Phenotype (%) [6]: 72% and 99%

Source: ChEMBL document CHEMBL5303300, “EUbOPEN Chemogenomics Library - Multiplex” (2023)
